≈ marks a conversion by molar mass, not a printed value. Calls of active or inactive are those of the source. No cut-off for these calls is given here.
Legend:
Mus musculus = experiment: Antiinflammatory activity in mouse assessed as inhibition of carrageenan-induced increase in paw volume at 200 mg/kg administered 1 hr prior to carrageenan challenge measured after 3 hrs relative to control; type: functional
Outline: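 Mice were fasted 2 h and placed in groups of five. Controls received saline i.p. Phenylbutazone was given at 100 mg/kg i.p., curcumin at 200 mg/kg i.p., and derivatives at 200 mg/kg. After 1 h, 0.1 mL of 1% carrageenan in saline was injected subplantar into the right hind paw. Paw volume was followed by plethysmometer for 3 h, and % inhibition was calculated as (Vc − Vt)/Vc × 100.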

Staphylococcus aureus [1] = experiment: Antimicrobial activity against Staphylococcus aureus ATCC 11632 after 24 hrs by broth micro serial dilution method; type: functional; details: ATCC 11632, 24 h
Outline: (§1)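 This was broth microdilution in autoclaved Mueller-Hinton broth. 150 µL of compound per well was serially diluted […], and 50 µL of test organism was added. Plates were incubated 24 h at 37 °C and optical density was read.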

HeLa = experiment: Cytotoxicity against human HeLa cells after 24 hrs by MTT assay; type: functional, cell-based
Outline: (§2)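 The MTT assay seeded 5 × 10⁴ cells per well and grew them 24 h in RPMI 1640 with compound at 2.5–200 µM. Medium without cells was the blank and adriamycin the positive control. MTT was added for 4 h at 37 °C, formazan was solubilised, and absorbance was read at 570 nm. IC50 is the concentration that cuts viability 50% against untreated cells.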

Trichoderma viride [2] = experiment: Antifungal activity against Trichoderma viride MTCC 1107 assessed as zone of inhibition at 40 uM after 48 hrs by disc diffusion method; type: functional; details: MTCC 1107, 48 h, read-out: IZ
Outline: (§3)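 Spores from 4-day potato dextrose agar cultures, suspended in sterile water at 1.5 × 10⁵ CFU/mL. 0.2 mL was spread on potato dextrose agar. 5 mm filter-paper discs soaked with test compound were laid on the lawn. Incubation was 48 h at 28 °C, then the inhibition zone was measured in mm. Fluconazole was the positive control and acetone the negative control.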

Salmonella typhi [3] = experiment: Antimicrobial activity against Salmonella typhi ATCC 23564 after 24 hrs by broth micro serial dilution method; type: functional; details: Salmonella enterica subsp. enterica serovar Typhi
Bacillus cereus [4] = experiment: Antimicrobial activity against Bacillus cereus MTCC 7350 assessed as diameter of inhibition zone at 80 uM after 24 hrs by Kirby -Baur disc diffusion method; type: functional; details: MTCC 7350, 24 h, read-out: DIZ
Outline: (§4)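 Kirby-Bauer disc diffusion was used. Acetone stocks (160 µM) were serially doubled down to 80, 40 and 20 µM. 4 µL of each went onto 5 mm sterile paper discs, which were dried 30 min at 50 °C. Inoculum was 1.5 × 10⁸ CFU/mL diluted to 3 × 10² CFU/mL, and 50 µL was spread on Mueller-Hinton agar. After 24 h at 37 °C the inhibition-zone diameter was measured. Ciprofloxacin served as positive control.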

Curvularia lunata [5] = experiment: Antifungal activity against Curvularia lunata MTCC 581 after 48 hrs; type: functional; details: MTCC 581, 48 h
Staphylococcus aureus [6] = experiment: Antimicrobial activity against Staphylococcus aureus ATCC 11632 assessed as diameter of inhibition zone at 40 uM after 24 hrs by Kirby -Baur disc diffusion method; type: functional; details: ATCC 11632, 24 h, read-out: DIZ; outline: as §4
Escherichia coli [7] = experiment: Antimicrobial activity against Escherichia coli ATCC 35218 assessed as diameter of inhibition zone at 80 uM after 24 hrs by Kirby -Baur disc diffusion method; type: functional; outline: as §4
Aspergillus flavus [8] = experiment: Antifungal activity against Aspergillus flavus MTCC 1021 assessed as zone of inhibition at 80 uM after 48 hrs by disc diffusion method; type: functional; details: MTCC 1021, 48 h, read-out: IZ; outline: as §3
Aspergillus flavus [9] = experiment: Antifungal activity against Aspergillus flavus MTCC 1021 after 48 hrs; type: functional; details: MTCC 1021, 48 h
HepG2 = experiment: Cytotoxicity against human HepG2 cells after 24 hrs by MTT assay; type: functional, cell-based; outline: as §2
Pseudomonas aeruginosa [10] = experiment: Antimicrobial activity against Pseudomonas aeruginosa ATCC 15499 after 24 hrs by broth micro serial dilution method; type: functional; details: ATCC 15499, 24 h; outline: as §1
Aspergillus niger [11] = experiment: Antifungal activity against Aspergillus niger MTCC 1108 assessed as zone of inhibition at 20 uM after 48 hrs by disc diffusion method; type: functional; outline: as §3
Staphylococcus aureus [12] = experiment: Antimicrobial activity against Staphylococcus aureus ATCC 11632 assessed as diameter of inhibition zone at 20 uM after 24 hrs by Kirby -Baur disc diffusion method; type: functional; outline: as §4
Trichoderma viride [13] = experiment: Antifungal activity against Trichoderma viride MTCC 1107 after 48 hrs; type: functional; details: MTCC 1107, 48 h
Bacillus cereus [14] = experiment: Antimicrobial activity against Bacillus cereus MTCC 7350 assessed as diameter of inhibition zone at 20 uM after 24 hrs by Kirby -Baur disc diffusion method; type: functional; outline: as §4
HCT-116 = experiment: Cytotoxicity against human HCT116 cells after 24 hrs by MTT assay; type: functional, cell-based; outline: as §2
Escherichia coli [15] = experiment: Antimicrobial activity against Escherichia coli ATCC 35218 after 24 hrs by broth micro serial dilution method; type: functional; details: ATCC 35218, 24 h; outline: as §1
Bacillus cereus [16] = experiment: Antimicrobial activity against Bacillus cereus MTCC 7350 assessed as diameter of inhibition zone at 40 uM after 24 hrs by Kirby -Baur disc diffusion method; type: functional; outline: as §4
Salmonella typhi [17] = experiment: Antimicrobial activity against Salmonella typhi ATCC 23564 assessed as diameter of inhibition zone at 80 uM after 24 hrs by Kirby -Baur disc diffusion method; type: functional; details: Salmonella enterica subsp. enterica serovar Typhi
Aspergillus flavus [18] = experiment: Antifungal activity against Aspergillus flavus MTCC 1021 assessed as zone of inhibition at 40 uM after 48 hrs by disc diffusion method; type: functional; details: MTCC 1021, 48 h, read-out: IZ; outline: as §3
Staphylococcus aureus [19] = experiment: Antimicrobial activity against Staphylococcus aureus ATCC 11632 assessed as diameter of inhibition zone at 80 uM after 24 hrs by Kirby -Baur disc diffusion method; type: functional; details: ATCC 11632, 24 h, read-out: DIZ; outline: as §4
Curvularia lunata [20] = experiment: Antifungal activity against Curvularia lunata MTCC 581 assessed as zone of inhibition at 20 uM after 48 hrs by disc diffusion method; type: functional; details: MTCC 581, 48 h, read-out: IZ; outline: as §3
Pseudomonas aeruginosa [21] = experiment: Antimicrobial activity against Pseudomonas aeruginosa ATCC 15499 assessed as diameter of inhibition zone at 80 uM after 24 hrs by Kirby -Baur disc diffusion method; type: functional; outline: as §4
Aspergillus niger [22] = experiment: Antifungal activity against Aspergillus niger MTCC 1108 after 48 hrs; type: functional; details: MTCC 1108, 48 h
Bacillus cereus [23] = experiment: Antimicrobial activity against Bacillus cereus MTCC 7350 after 24 hrs by broth micro serial dilution method; type: functional; details: MTCC 7350, 24 h; outline: as §1
Trichoderma viride [24] = experiment: Antifungal activity against Trichoderma viride MTCC 1107 assessed as zone of inhibition at 80 uM after 48 hrs by disc diffusion method; type: functional; details: MTCC 1107, 48 h, read-out: IZ; outline: as §3
Curvularia lunata [25] = experiment: Antifungal activity against Curvularia lunata MTCC 581 assessed as zone of inhibition at 80 uM after 48 hrs by disc diffusion method; type: functional; details: MTCC 581, 48 h, read-out: IZ; outline: as §3
Trichoderma viride [26] = experiment: Antifungal activity against Trichoderma viride MTCC 1107 assessed as zone of inhibition at 20 uM after 48 hrs by disc diffusion method; type: functional; details: MTCC 1107, 48 h, read-out: IZ; outline: as §3
QG-56 = experiment: Cytotoxicity against human QG56 cells after 24 hrs by MTT assay; type: functional, cell-based; outline: as §2
Aspergillus niger [27] = experiment: Antifungal activity against Aspergillus niger MTCC 1108 assessed as zone of inhibition at 40 uM after 48 hrs by disc diffusion method; type: functional; details: MTCC 1108, 48 h, read-out: IZ; outline: as §3
Aspergillus niger [28] = experiment: Antifungal activity against Aspergillus niger MTCC 1108 assessed as zone of inhibition at 80 uM after 48 hrs by disc diffusion method; type: functional; details: MTCC 1108, 48 h, read-out: IZ; outline: as §3
Curvularia lunata [29] = experiment: Antifungal activity against Curvularia lunata MTCC 581 assessed as zone of inhibition at 40 uM after 48 hrs by disc diffusion method; type: functional; details: MTCC 581, 48 h, read-out: IZ; outline: as §3
Aspergillus flavus [30] = experiment: Antifungal activity against Aspergillus flavus MTCC 1021 assessed as zone of inhibition at 20 uM after 48 hrs by disc diffusion method; type: functional; details: MTCC 1021, 48 h, read-out: IZ; outline: as §3

COc1ccc(NS(=O)(=O)c2ccc(/N=N/C(C(=O)/C=C/c3ccc(O)c(OC)c3)=C(O)\C=C\c3ccc(O)c(OC)c3)cc2)nn1 was tested, and the inhibition in vivo at 200 mg/kg (Mus musculus) was 29%, the MIC (Staphylococcus aureus [1]) was > 80 µM and the IC50 (HeLa) was 100 µM. For the same molecule, the zone of inhibition at 40 µM (Trichoderma viride [2]) was 16 mm, the MIC (Salmonella typhi [3]) was “inactive” and the zone of inhibition at 80 µM (Bacillus cereus [4]) was 9 mm. The MIC (Curvularia lunata [5]) was 20 µM (≈ 13.2 µg/mL), the zone of inhibition at 40 µM (Staphylococcus aureus [6]) was 9 mm and the “diameter of the inhibition zone (DIZ)” value (Escherichia coli [7]) was “inactive”. For the same molecule, the zone of inhibition at 80 µM (Aspergillus flavus [8]) was 15 mm, the MIC (Aspergillus flavus [9]) was 40 µM (≈ 26.4 µg/mL) and the IC50 (HepG2) was > 100 µM. For the same molecule, the MIC (Pseudomonas aeruginosa [10]) was > 80 µM, the “inhibition zone (IZ)” value (Aspergillus niger [11]) was “inactive” and the “diameter of the inhibition zone (DIZ)” value (Staphylococcus aureus [12]) was “inactive”. The MIC (Trichoderma viride [13]) was 20 µM (≈ 13.2 µg/mL), the “diameter of the inhibition zone (DIZ)” value (Bacillus cereus [14]) was “inactive” and the IC50 (HCT-116) was “Not Active”. The MIC (Escherichia coli [15]) was > 80 µM, the “diameter of the inhibition zone (DIZ)” value (Bacillus cereus [16]) was “inactive” and the “diameter of the inhibition zone (DIZ)” value (Salmonella typhi [17]) was “inactive”. For the same molecule, the zone of inhibition at 40 µM (Aspergillus flavus [18]) was 12 mm, the zone of inhibition at 80 µM (Staphylococcus aureus [19]) was 11 mm and the zone of inhibition at 20 µM (Curvularia lunata [20]) was 12 mm. For the same molecule, the “diameter of the inhibition zone (DIZ)” value (Pseudomonas aeruginosa [21]) was “inactive”, the MIC (Aspergillus niger [22]) was > 80 µM and the MIC (Bacillus cereus [23]) was > 80 µM. The zone of inhibition at 80 µM (Trichoderma viride [24]) was 19 mm, the zone of inhibition at 80 µM (Curvularia lunata [25]) was 19 mm and the zone of inhibition at 20 µM (Trichoderma viride [26]) was 12 mm. For the same molecule, the IC50 (QG-56) was > 100 µM, the zone of inhibition at 40 µM (Aspergillus niger [27]) was 9 mm and the zone of inhibition at 80 µM (Aspergillus niger [28]) was 12 mm. It also gave a zone of inhibition at 40 µM (Curvularia lunata [29]) of 16 mm and a zone of inhibition at 20 µM (Aspergillus flavus [30]) of 11 mm.

Source: ChEMBL document CHEMBL2384906, “Biological activity, design, synthesis and structure activity relationship of some novel derivatives of curcumin containing sulfonamides” (Eur J Med Chem, 2013)
